Data as given in ChEMBL document CHEMBL2057186, “Application of the bicyclo[1.1.1]pentane motif as a nonclassical phenyl ring bioisostere in the design of a potent and orally active γ-secretase inhibitor” (J Med Chem, 2012).
≈ marks a conversion by molar mass, not a printed value.

What was measured:
[1] = test system: P-gp; assay: Efflux ratio of apparent permeability from basal to apical side to apical to basal side of MDCK cells expressing human P-gp; type: ADME, cell-based, Canis lupus familiaris; settings: dog, MDCK-MDR1
How it was run: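 Monolayers were MDCK cells transfected with the human P-glycoprotein (MDR1) gene. Permeability was measured basolateral-to-apical and apical-to-basolateral, and the BA/AB ratio was reported.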

[2] = Kinetic solubility of the solubility of the compound at pH 6.5; type: physicochemical; settings: buffer, read-out: Kinetic_solubility
How it was run: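 Kinetic solubility was measured in aqueous buffer at pH 6.5.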

[3] = target: Gamma-secretase; assay: Inhibition of gamma secretase-mediated amyloid beta42 production in human H4 cells expressing human wild-type APP
[4] = Apparent permeability from apical to basal side of dog RRCK cells; type: ADME, cell-based, Canis lupus familiaris, MDCKII-LE; settings: for Papp A→B: MDCK
How it was run: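 Absorptive (A to B) permeability was measured in RRCK cells, a Madin–Darby canine kidney subline isolated for low transporter activity. It estimates intrinsic passive permeability.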

[5] = species: Homo sapiens; assay: Selectivity for human gamma-seretase over notch signalling protein

| efflux ratio [1] | solubility kinetic [2] [µM] | IC50 [3] [µM] | Papp A→B [4] [×10⁻⁶ cm/s] | Selectivity Index [5] | Papp ([4]; mdckii-le) [×10⁻⁶ cm/s] | Structure (SMILES) |
| --- | --- | --- | --- | --- | --- | --- |
| 1.71 | 6.8 (≈ 3.25 µg/mL) | 0.00177 | 18.7 | – | – | N#Cc1ccc(CN([C@H](CCC(F)(F)F)C(N)=O)S(=O)(=O)c2ccc(Cl)cc2)c(F)c1 |
| – | – | 0.0121 | 31.3 | – | – | NC(=O)[C@@H](CCC(F)(F)F)N(CCCc1ncon1)S(=O)(=O)c1ccc(Cl)cc1 |
| – | – | 0.0096 | 29.9 | – | – | N#CC1(CN([C@H](CCC(F)(F)F)C(N)=O)S(=O)(=O)c2ccc(Cl)cc2)CC1 |
| 2.04 | 272 (≈ 122 µg/mL) | 0.00099 | 30.2 | 467 | – | N#CC12CC(CN([C@H](CCC(F)(F)F)C(N)=O)S(=O)(=O)c3ccc(Cl)cc3)(C1)C2 |
| – | – | 0.0225 | 10.2 | – | – | N#CCCN([C@H](CCC(F)(F)F)C(N)=O)S(=O)(=O)c1ccc(Cl)cc1 |
| – | – | 0.00411 | – | – | 14.6 | N#C[C@H]1CC[C@H](CN([C@H](CCC(F)(F)F)C(N)=O)S(=O)(=O)c2ccc(Cl)cc2)CC1 (stereo in doubt; 20) |
| – | – | 0.0871 | 27.6 | – | – | N#CCCCN([C@H](CCC(F)(F)F)C(N)=O)S(=O)(=O)c1ccc(Cl)cc1 |
| – | – | 0.0455 | 16.4 | – | – | NC(=O)[C@@H](CCC(F)(F)F)N(CC1(c2ncon2)CC1)S(=O)(=O)c1ccc(Cl)cc1 |
| – | – | 0.0111 | 24 | – | – | N#CCCCCN([C@H](CCC(F)(F)F)C(N)=O)S(=O)(=O)c1ccc(Cl)cc1 |
| – | – | 0.0147 | 9.94 | – | – | N#C[C@@H]1C[C@H]1CN([C@H](CCC(F)(F)F)C(N)=O)S(=O)(=O)c1ccc(Cl)cc1 |
